In ChEMBL document CHEMBL2440043, “Synthesis and structure-activity relationship of 2-phenyliminochromene derivatives as inhibitors for aldo-keto reductase (AKR) 1B10” (Bioorg Med Chem, 2013) one finds inhibition, IC50 and Ki data, which are given here for 18 compounds.

Bounds are passed on as bounds.

For assay [1], the target named is T1, Aldo-keto reductase family 1 member B1 (Homo sapiens, UniProt P15121). Put plainly: Inhibition of human recombinant N-terminal His6-tagged AKR1B1 expressed in Escherichia coli at 10000 nM by fluorescence assay in presence of NADPH.
The target of assay [2] is T1, Aldo-keto reductase family 1 member B1. Description: Inhibition of human recombinant N-terminal His6-tagged AKR1B1 expressed in Escherichia coli by fluorescence assay in presence of NADPH.
Assay [3] has as its target T2, Aldo-keto reductase family 1 member B10 (Homo sapiens, UniProt O60218). Put plainly: Inhibition of human recombinant N-terminal His6-tagged AKR1B10 expressed in Escherichia coli by fluorescence assay in presence of NADPH.
Target sequence in this assay (O60218 whole entry): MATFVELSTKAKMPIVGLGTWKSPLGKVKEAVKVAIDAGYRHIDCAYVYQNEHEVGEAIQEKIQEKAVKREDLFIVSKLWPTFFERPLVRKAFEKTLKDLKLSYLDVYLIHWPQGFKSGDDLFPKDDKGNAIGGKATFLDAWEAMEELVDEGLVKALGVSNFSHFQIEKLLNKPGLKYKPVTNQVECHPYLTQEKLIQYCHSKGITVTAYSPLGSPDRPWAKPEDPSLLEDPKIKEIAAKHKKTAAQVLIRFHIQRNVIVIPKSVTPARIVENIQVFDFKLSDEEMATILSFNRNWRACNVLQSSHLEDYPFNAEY
Assay [4] concerns the target T2, Aldo-keto reductase family 1 member B10. Put plainly: Inhibition of human recombinant N-terminal His6-tagged AKR1B10 expressed in Escherichia coli at 10000 nM by fluorescence assay in presence of NADPH.
Target sequence in this assay (O60218 whole entry, looked up): as the sequence (O60218 whole entry) above
Assay [5] has as its target Aldo-keto reductase family 1 member B10 (Homo sapiens, UniProt O60218, Q303S). Description: Competitive inhibition of human recombinant AKR1B10 Q303S mutant expressed in Escherichia coli using geraniol as substrate by double-reciprocal plot analysis in presence of NADP+. An outline of the steps:
(§1)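 Purified enzyme from E. coli, assayed by NADP⁺-linked geraniol oxidation at 25 °C. NADPH formation was read by fluorescence (ex 340 nm, em 455 nm). NADP⁺ was saturating at 0.25 mM, with five geraniol concentrations (25–200 μM) and three inhibitor concentrations. Ki came from replots of the slopes and intercepts of double-reciprocal plots; mean of at least three determinations.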

The target in assay [6] is Aldo-keto reductase family 1 member B10 (Homo sapiens, UniProt O60218, W220Y). Put plainly: Competitive inhibition of human recombinant AKR1B10 W220Y mutant expressed in Escherichia coli using geraniol as substrate by double-reciprocal plot analysis in presence of NADP+. The essentials:
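Trp220Tyr mutant purified from E. coli; geraniol oxidation with saturating NADP⁺ (0.25 mM) at 25 °C, followed by NADPH fluorescence (ex 340 nm, em 455 nm). Five geraniol levels (50–800 μM) were tested at three inhibitor concentrations. Ki came from slope and intercept replots of double-reciprocal plots; mean of at least three determinations.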

Assay [7] concerns the target T2, Aldo-keto reductase family 1 member B10. Description: Competitive inhibition of wild-type human recombinant N-terminal His6-tagged AKR1B10 expressed in Escherichia coli using geraniol as substrate by double-reciprocal plot analysis in presence of NADP+. An outline of the steps:
as §1
Target sequence in this assay (O60218 whole entry): as above

Aldo-keto reductase family 1 member B10 (Homo sapiens, UniProt O60218, Q303S), sequence (O60218 whole entry Q303S): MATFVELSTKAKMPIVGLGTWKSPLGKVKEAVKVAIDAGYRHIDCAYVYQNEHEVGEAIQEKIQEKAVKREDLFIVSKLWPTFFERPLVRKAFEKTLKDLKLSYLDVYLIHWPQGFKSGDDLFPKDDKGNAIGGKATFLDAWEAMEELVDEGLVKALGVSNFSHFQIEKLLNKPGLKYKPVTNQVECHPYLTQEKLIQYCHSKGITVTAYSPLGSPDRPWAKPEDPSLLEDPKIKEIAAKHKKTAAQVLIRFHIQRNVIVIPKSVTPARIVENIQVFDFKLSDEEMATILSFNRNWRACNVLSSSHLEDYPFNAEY
Aldo-keto reductase family 1 member B10 (Homo sapiens, UniProt O60218, W220Y), sequence (O60218 whole entry W220Y): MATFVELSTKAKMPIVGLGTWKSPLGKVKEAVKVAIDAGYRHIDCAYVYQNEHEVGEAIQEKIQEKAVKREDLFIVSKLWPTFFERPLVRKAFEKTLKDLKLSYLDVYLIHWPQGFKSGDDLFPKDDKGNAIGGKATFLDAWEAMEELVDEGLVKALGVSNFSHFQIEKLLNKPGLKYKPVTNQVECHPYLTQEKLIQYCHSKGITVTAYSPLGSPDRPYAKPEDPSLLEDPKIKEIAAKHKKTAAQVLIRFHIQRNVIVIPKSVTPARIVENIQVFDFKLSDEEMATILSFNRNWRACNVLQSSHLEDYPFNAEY

As for `COc1ccc(/N=c2\oc3cccc(O)c3cc2C(=O)Nc2ccccn2)cc1`, the inhibition in assay [1] is under 30%. Moreover, the IC50 in assay [2] is over 10000 nM.
In the case of `COc1ccc(/N=c2\oc3ccc(O)cc3cc2C(=O)Nc2ccccn2)cc1`, the inhibition in assay [1] and in assay [4] was under 30% throughout. Besides, the concentration for half-maximal inhibition (IC50) in assay [2] and in assay [3] was over 10000 nM in each case.
On to `Cc1ccc(/N=c2\oc3cc(O)ccc3cc2C(=O)Nc2ccccn2)cc1`, for which the figures for the IC50 in assay [2] and in assay [3] were 26 nM and 8.6 nM, respectively.
For the compound `COc1ccc(/N=c2\oc3cc(O)ccc3cc2C(=O)NCC(C)C)cc1`, the IC50 in assay [2] is 28 nM; in assay [3] it was 16 nM.
As for `O=C(Nc1ccccn1)c1cc2ccc(O)cc2o/c1=N\c1ccc(I)cc1`, the half-maximal inhibitory concentration (IC50) came out at 12 nM in assay [2] and 13 nM in assay [3].
As for `O=C(Nc1ccccn1)c1cc2ccc(O)cc2o/c1=N\c1ccc(O)cc1`, the IC50 was found to be 24 nM in assay [2] and 6.8 nM in assay [3].
In the same order, the values of `CCCCNC(=O)c1cc2ccc(O)cc2o/c1=N\c1ccc(OC)cc1` are 28 nM and 18 nM.
In the same order, the values of `O=C(O)Cc1ccc(/N=c2\oc3cc(O)ccc3cc2C(=O)Nc2ccccn2)cc1` are 20 nM and 13 nM.
Turning to `COc1ccc(/N=c2\oc3cc(O)ccc3cc2C(=O)NCCCO)cc1`, the IC50 in assay [2] turned out to be 29 nM; in assay [3] it was 8.8 nM.
Taken in the same sequence, the figures for `O=C(Nc1ccccn1)c1cc2ccc(O)cc2o/c1=N\c1ccccc1` were 34 nM and 12 nM.
In the same order, the values of `COc1ccc(/N=c2\oc3cc(O)ccc3cc2C(=O)NC2CCCCC2)cc1` are 27 nM and 11 nM.
In the same order, the values of `COc1ccc(/N=c2\oc3cc(O)ccc3cc2C(=O)NCCO)cc1` are 20 nM and 11 nM.
Consider `COc1ccc(/N=c2\oc3ccccc3cc2C(=O)Nc2ccccn2)cc1`, for which the inhibition in assay [1] was under 30%.
For the compound `COc1ccc(/N=c2\oc3cc(O)ccc3cc2C(=O)NC(C)C)cc1`, the concentration for half-maximal inhibition (IC50) amounted to 6.7 nM in assay [2] and 9.7 nM in assay [3].
`COc1ccc(/N=c2\oc3cc(O)ccc3cc2C(=O)NCc2ccccc2)cc1`: the inhibitory constant (Ki) in assay [5] is 3.8 nM; in assay [6] it was 51 nM; in assay [7], 1.3 nM. Further, the figures for the IC50 in assay [2] and in assay [3] were 24 nM and 4.7 nM, respectively.
`O=C(O)c1ccc(/N=c2\oc3cc(O)ccc3cc2C(=O)Nc2ccccn2)cc1`: the figures for the half-inhibitory concentration (IC50) in assay [2] and in assay [3] were 19 nM and 7.6 nM, respectively.
For `COc1ccc(/N=c2\oc3c(O)cccc3cc2C(=O)Nc2ccccn2)cc1`, the inhibition in assay [1] and in assay [4] was under 30% in each case. For the same compound, the half-maximal inhibitory concentration (IC50) in assay [2] and in assay [3] was over 10000 nM throughout.
As for `O=C(Nc1ccccn1)c1cc2ccc(O)cc2o/c1=N\c1ccc(Br)cc1`, the half-inhibitory concentration (IC50) came to 25 nM in assay [2] and 14 nM in assay [3].
